Shown is part of a subset that was picked to be rich in hits.
pCIP destab: p/CIP protein destabilization | Q05BA5 | F442A p/CIP-EGFP cells, EGFP fluorescence, 16 h | decrease of EGFP signal, % at 10 µM | actives 0.01% (n = 290,000) | AID 1984;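 active = EGFP signal decrease of at least 30% at 10 µM or well 3 SD below plate mean, unless failing retest; inactive = the rest, including hits failing retest or dose response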
Dynein transport: dynein cargo transport inhibition | 3617.4 mouse cells, GR-EGFP nuclear translocation imaging; test concentration mostly 20 µM; stimulated with dexamethasone, 1 µM; stronger effect = lower value | actives 0.47% (n = 220,000) | z-score, hits read low;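 active = plate z-score of nuclear minus cytoplasmic receptor signal below a set negative limit, without overly bright fluorescence or cell loss, cut at about -3.5 in these data, passing the limit was not always enough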;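 note: z-score of nuclear minus cytoplasmic ring GR-EGFP intensity difference per well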
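medium = tetracycline-free induction medium containing charcoal-stripped FBS | probe or stimulus = dexamethasone, 1.0 µM final | timing = 48 h induction, then 1 h compound, then 30 min agonist, 37 °C | detection = automated 10x imaging of fixed Hoechst-stained cells | read-out basis = nuclear versus cytoplasmic GR-EGFP signal, averaged per well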
Cl transport mod: modulates chloride dependent transport by human KCC2; actives 2.2% (n = 190,000); B-score of Tl+ flux slope (higher = more flux/activation; lower = inhibition) at 10 µM; Q9H2X9; AID 1456; KCC2 cells, thallium flux FluoZin-2 fluorescence;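 active = thallium flux slope and its plate-corrected score both differing from the plate sample mean at a set confidence after two filtering rounds, in either direction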;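 note: slope of fluorescence scaled to starting intensity during 10 to 20 s after thallium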
V-ATPase pHluor: yeast V-ATPase proton transport regulation by pHLuorin; S. cerevisiae, pHLuorin cytosolic pH fluorescence; response, % at 10 µM; actives 0.37% (n = 350,000); AID 504577; in the data active = response mostly above about 7.3%, no sharp cut-off; inactive = mostly below about 5.4%; note: actives read high
ABCB6 inh MLPCN: inhibitors of human ABC transporter ABCB6; actives 0.19% (n = 360,000); AID 602162; K562-ABCB6 porphyrin accumulation, flow cytometry, 1 h; stronger effect = lower value; fluorescence ratio to DMSO, % at 10 µM; Q9NP58;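 active = fluorescence ratio to DMSO below 75%, the collection mean minus 3 SD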;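 note: signal is porphyrin accumulated inside mitochondria; lower ratio means ABCB6 inhibition with less porphyrin fluorescence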
Target sequence (Q9NP58 whole entry, looked up): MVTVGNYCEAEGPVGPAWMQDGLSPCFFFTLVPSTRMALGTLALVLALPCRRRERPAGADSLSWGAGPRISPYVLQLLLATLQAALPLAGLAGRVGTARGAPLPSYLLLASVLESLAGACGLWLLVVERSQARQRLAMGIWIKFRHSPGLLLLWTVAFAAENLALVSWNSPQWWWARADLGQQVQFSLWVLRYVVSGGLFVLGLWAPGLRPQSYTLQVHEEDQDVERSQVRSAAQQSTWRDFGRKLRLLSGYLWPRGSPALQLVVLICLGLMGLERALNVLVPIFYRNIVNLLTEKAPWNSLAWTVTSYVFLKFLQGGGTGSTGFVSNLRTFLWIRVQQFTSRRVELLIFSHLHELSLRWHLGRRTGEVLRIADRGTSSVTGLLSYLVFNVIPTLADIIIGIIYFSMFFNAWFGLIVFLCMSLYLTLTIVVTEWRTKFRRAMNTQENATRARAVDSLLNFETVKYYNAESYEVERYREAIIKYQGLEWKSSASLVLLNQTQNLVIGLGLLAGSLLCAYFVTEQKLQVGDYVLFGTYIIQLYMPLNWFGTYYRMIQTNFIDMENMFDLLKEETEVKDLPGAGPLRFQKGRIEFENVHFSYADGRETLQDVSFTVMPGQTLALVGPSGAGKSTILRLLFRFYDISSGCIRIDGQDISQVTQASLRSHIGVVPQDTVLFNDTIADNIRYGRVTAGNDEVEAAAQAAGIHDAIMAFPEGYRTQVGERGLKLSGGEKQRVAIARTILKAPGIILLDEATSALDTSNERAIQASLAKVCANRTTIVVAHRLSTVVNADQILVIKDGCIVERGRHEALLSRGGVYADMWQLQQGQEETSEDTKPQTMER
A number is an active result; - = inactive; . = no result given.

SMILES	pCIP destab	Dynein transport	Cl transport mod	V-ATPase pHluor	ABCB6 inh MLPCN
Cn1ncc2cc(NC(=S)NC(=O)c3ccccc3)ccc21	-	-	4.2	-	-
O=C(COc1ncnc2scc(-c3ccc(Cl)cc3)c12)NCc1ccco1	-	-	-	-	-
Cc1cc(C)n2nc(SCC(=O)c3c(N)n(CC(C)C)c(=O)n(C)c3=O)nc2n1	-	-	-	17.0	-
COCCn1c(SCC(=O)Nc2ccc(OC)c(S(N)(=O)=O)c2)nc2ccccc2c1=O	.	.	.	-	-
CCCCOC(=O)c1ccc(NC(=S)NC(=O)c2c(Br)c(C)nn2C)cc1	-	-	29	-	-
CC(=NCCc1ccccc1)C1=C(O)CSC1=O	-	-	-	-	74.0
Cc1ccc(COC(=O)c2cccc(S(=O)(=O)N3CCCCC3)c2)cc1	.	.	.	-	-
CC(/C=N/n1c(-c2ccc(Cl)cc2)n[nH]c1=S)=C\c1ccco1	-	-	12.9	-	-
Cc1c(-c2ccccc2)sc2nc[nH]c(=S)c12	-	-	90	-	-
CC12CC3(C)CC(C)(C1)CC(C(=O)NC(=S)N1CCOCC1)(C2)C3	-	-	9.39	-	-
CCN(CC)S(=O)(=O)c1ccc2oc(C(=O)N3CCOCC3)c(C)c2c1	-	-	-	-	-
N#CCC(=O)Nc1ccc(C(=O)NCCc2c[nH]c3ccccc23)cc1	-	.	.	-	-
CCC(C)[C@H](NC(=O)Nc1ccccc1F)C(=O)OC (stereo partly drawn)	-	-	-	-	-
O=C(NC1CCN(C(=O)Nc2cccc(Cl)c2)CC1)C1CCCCC1	-	.	.	15.1	-
Cc1c(CCNC=O)cc(C)c2c3c(oc12)CCCC3	.	.	.	-	-
O=C(NNc1ccccc1Br)C(=O)n1ccc2ccccc21	-	-	12.4	-	-
COc1ccc(OCc2nn3c(-c4ccco4)nnc3s2)cc1	-	-	-	-	-
COc1ccc2c(c1)O[C@H](c1ccc3c(c1)OCO3)[C@@H](O)C2=O	-	-	-	-	-
FC(F)(F)c1cccc(NC(=S)NNC(=S)Nc2cccc(C(F)(F)F)c2)c1	-	-	-	.	.
Cc1ccccc1NC1=NC(=S)N(c2ccccc2)C12CCOC(C)(C)C2 (stereo not drawn)	-	-	25.8	-	-
Cc1ccccc1C(=O)N/N=C/c1ccccn1	-	-	-	-	-
Cn1c(=O)n(Cc2ccco2)c(=N)c2c3c(sc21)CCC3	-	-	-	-	-
O=C(NNC(=O)c1cccnc1SCc1cccc([N+](=O)[O-])c1)c1ccccn1	-	-	6.9	-	-
c1ccc(-c2csc3ncnc(NCc4ccccn4)c23)cc1	-	-	-	22.2	-
Cc1noc(C)c1COC(=O)[C@@H](NC(=O)c1ccccc1)C(C)C	-	-	-	-	-
SMILES	pCIP destab	Dynein transport	Cl transport mod	V-ATPase pHluor	ABCB6 inh MLPCN
O=C(/C=C/c1ccccc1Cl)c1ccccc(=O)c1O	-	-	31	-	-
O=C(C#Cc1ccccc1)c1ccc([N+](=O)[O-])cc1	-	-	.	12.2	-
Oc1[nH]c2ccccc2c1N=NC(=S)NCCc1ccccc1	-	-	19.7	-	-
CC1=C(C(=O)N2CCOCC2)CC(CC(=O)NCCN2CCOCC2)C(=O)N1Cc1ccccc1 (stereo not drawn)	.	.	.	-	-
CCc1[nH]c(=O)c(C#N)c2c1CCCC2	-	-	-	-	-
Cn1c(C(=O)OC(C(=O)NC2CCCCC2)c2ccncc2)cc2sccc21 (stereo not drawn)	-	-	-	-	-
CCC(C)NC(=O)CSc1nnc(-c2cc(OC)c(OC)c(OC)c2)c(-c2cc(OC)c(OC)c(OC)c2)n1 (stereo not drawn)	-	.	.	-	-
CCOC(=O)[C@H]1[C@H]2COc3ccc(Br)cc3[C@H]2N2C(=O)CN(Cc3ccc(C)cc3)C(=O)[C@@]12C	.	.	.	-	-
CN(Cc1ccccc1)C(=O)c1ncn2c1C(=O)N(C)CC2	.	.	.	-	-
CN(C(=O)CCc1ccccc1)c1nnc(-c2ccncc2)s1	-	-	.	-	-
Cc1ccc2nc(NC(=O)CCn3c(=O)sc4ccccc43)sc2c1	-	-	.	-	72.0
COC(=O)c1c(NC(=S)Nc2ccc(F)cc2[N+](=O)[O-])sc2c1CCCCC2	-	-	20.2	-	-
COc1cccc(-c2nc(SCC(=O)Nc3nc(-c4ccccc4)c(C)s3)[nH]c(=O)c2C#N)c1	-	-	-	-	-
Cc1cc(=O)n(Cc2ccco2)c(=S)[nH]1	.	.	.	-	-
CC(=O)Oc1ccc2c(c1)c(C(C)=O)c(C)n2C	-	-	-	18	-
O=C(Nc1ccc2c(c1)oc1ccccc12)c1ccc2c(c1)OCO2	-	-	-	-	-
c1ccc(Cc2nn3c(Cn4nnc5ccccc54)nnc3s2)cc1	-	-	-	-	-
CC(C)C(=O)N1CCN(c2ccccc2NC(=O)c2cc([N+](=O)[O-])ccc2N2CCOCC2)CC1	-	-	-	-	-
O=C(Oc1c(Cl)cc(Cl)c2cccnc12)c1cccc([N+](=O)[O-])c1	-	-	51	-	-
CC(=O)Nc1ccc(S(=O)(=O)Oc2ccccc2N2C(=O)C3C4CCC(C4)C3C2=O)cc1 (stereo not drawn)	-	.	.	-	-
C=CCSc1nc2ccccc2n1C(=O)/C=C/c1ccc(OC)c(OC)c1	-	-5.09	-	-	-
COc1ccc(C2=CC(=O)C=CC2=O)cc1	-	-6.34	-	.	.
CCCS(=O)(=O)NC(=O)C1(C)CCN(C(=O)c2ccccc2OC(F)(F)F)C1 (stereo not drawn)	.	.	.	.	-
O=C(Nc1ccccc1Cc1ccccc1)c1ccccc1NS(=O)(=O)c1ccc(Cl)s1	-	-	-3.54	-	-
O=C(c1ccccc1)C(CCC(CN1CCOCC1)C(=O)c1ccccc1)CN1CCOCC1 (stereo not drawn)	-	-6.06	-	-	-
SMILES	pCIP destab	Dynein transport	Cl transport mod	V-ATPase pHluor	ABCB6 inh MLPCN
CCOC(=O)C1=CCN(S(=O)(=O)c2ccccc2F)C1c1cccc(C)c1 (stereo not drawn)	.	.	.	.	-
CCOc1cccc(C2C(C#N)=C(N)Oc3cc(C)[nH]c(=O)c32)c1OCC (stereo not drawn)	-	-	-	-	-
c1coc(CSSCc2ccco2)c1	.	.	.	9.5	-
O=C(NCc1cccc(C(F)(F)F)c1)c1c[nH]c(=O)s1	.	.	.	.	-
S=c1[nH]nc(CSc2nc3ccccc3s2)n1C1CCCCC1	-	-	30.3	-	-
CCN(c1ccccc1)S(=O)(=O)c1ccc(NC(=S)NC(=O)c2ccc(Br)o2)cc1	-	-	20.2	-	-
COc1cc(C(=O)N2CCN(c3ccccc3)CC2)c2ccccc2n1	.	.	.	-	-
C=CCNC(=O)c1ccc(N(C)S(=O)(=O)c2ccc(OC)cc2)cc1	-	-	-	-	61
CS(=O)(=O)N(CC(=O)Nc1ccccc1C(=O)N1CCOCC1)c1ccc(F)c(Cl)c1	-	.	.	16.5	-

Assay outcomes from PubChem BioAssay.
